The text below walks through data of ChEMBL document CHEMBL4622983, “Structure-Activity Relationship Studies of α-Ketoamides as Inhibitors of the Phospholipase A and Acyltransferase Enzyme Family” (J Med Chem, 2020).

Active and inactive are the calls of the source. No cut-off for these calls is given here.

The target in test [1] is T1, Phospholipase A and acyltransferase 2 (Homo sapiens) (UniProt Q9NWW9).
T1 sequence (whole entry): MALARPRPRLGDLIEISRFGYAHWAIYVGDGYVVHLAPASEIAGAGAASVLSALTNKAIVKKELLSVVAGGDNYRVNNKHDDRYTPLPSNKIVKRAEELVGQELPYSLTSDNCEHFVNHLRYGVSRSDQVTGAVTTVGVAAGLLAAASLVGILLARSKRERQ
Nature of the test: Inhibition of full-length C-terminal FLAG-tagged human PLAAT2 expressed in human U2OS cells assessed as reduction in absolute N-palmitoleoylethanolamine level at 10 uM incubated for 4 hrs by LC-MS/MS analysis. It is filed as cell-based. The essentials: (§1)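 U2OS cells transfected with PLAAT2, PLAAT5 or empty vector (PEI, 1:5 plasmid/PEI). At 24 h, switched to serum-free medium with 10 μM compound (0.1% DMSO) or DMSO for 4 h at 37 °C. Pellets extracted with MTBE against deuterated internal standards. NAEs, 2-AG and free fatty acids quantified by LC–MS/MS, normalized to live cell count. Four biological replicates; one-way ANOVA.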

The target of test [2] is T2, Phospholipase A and acyltransferase 5 (Homo sapiens) (UniProt Q96KN8).
T2 sequence (whole entry): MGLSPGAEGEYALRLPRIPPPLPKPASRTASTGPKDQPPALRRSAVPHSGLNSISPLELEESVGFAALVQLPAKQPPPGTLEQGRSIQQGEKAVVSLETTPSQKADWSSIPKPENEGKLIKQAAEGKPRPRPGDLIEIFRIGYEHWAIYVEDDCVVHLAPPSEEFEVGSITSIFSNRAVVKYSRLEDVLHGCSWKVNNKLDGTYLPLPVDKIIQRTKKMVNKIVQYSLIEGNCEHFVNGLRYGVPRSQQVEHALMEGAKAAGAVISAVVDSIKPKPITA
Briefly: Inhibition of full-length C-terminal FLAG-tagged human PLAAT5 expressed in human U2OS cells assessed as reduction in anandamide level at 10 uM incubated for 4 hrs by LC-MS/MS analysis relative to control. Format: cell-based. The essentials:
as §1

Test [3] deals with Fatty-acid amide hydrolase 1 (Mus musculus) (UniProt O08914). Nature of the test: Inhibition of mouse brain membrane FAAH assessed as enzyme remaining activity at 10 uM preincubated for 30 mins followed by MB064 or FP-TAMRA addition and measured after 15 mins by SDS-PAGE based ABPP analysis relative to control. Format: cell membranes. The essentials:
(§2)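 Mouse brain membrane proteome (2 μg/μL) preincubated with 10 μM inhibitor for 30 min at rt. Then MB064 250 nM or FP-TAMRA 500 nM for 15 min at rt. Resolved on 10% SDS-PAGE, fluorescence normalized to Coomassie. Reported as % remaining activity ± SD, n = 3.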

The target of test [4] is Cannabinoid receptor 1 (Homo sapiens) (UniProt P21554). Briefly: Displacement of [3H]CP55940 from human CB1 receptor expressed in CHOK1 cell membranes at 10 uM by liquid scintillation spectrometry analysis. The settings on record: CHO-K1. The essentials:
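[3H]CP55940 displacement at human CB1 or CB2 receptors, single test concentration 10 μM. Result expressed as % radioligand displacement ± SD (N = 2, n = 2).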

Test [5] concerns the target Cytosolic phospholipase A2 epsilon (Homo sapiens) (UniProt Q3MJ16). Briefly: Inhibition of full length human PLA2G4E assessed as enzyme remaining activity at 10 uM using FP-TAMRA as substrate preincubated for 30 mins followed by substrate addition and measured after 5 mins by SDS-PAGE based ABPP analysis relative to control. The essentials: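 hPLA2G4E-overexpressing membrane lysate (1 μg/μL) preincubated with 10 μM inhibitor for 30 min at rt. FP-TAMRA 50 nM added for 5 min at rt. Resolved on 8% SDS-PAGE, fluorescence normalized to Coomassie. Reported as % remaining activity ± SD, n = 3.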

The subject of test [6] is U2OS. Nature of the test: Downregulation of N-palmitoleoylethanolamine level in human U2OS cells at 10 uM after 4 hrs by LC-MS/MS analysis. Format: functional, cell-based. The essentials:
as §1

Test [7] concerns the target T1, Phospholipase A and acyltransferase 2 (Homo sapiens). Briefly: Inhibition of full-length C-terminal FLAG-tagged human PLAAT2 expressed in human U2OS cells assessed as reduction in absolute N-stearoylethanolamine level at 10 uM incubated for 4 hrs by LC-MS/MS analysis. It is filed as cell-based. The essentials:
as §1

Test [8] deals with U2OS. Nature of the test: Downregulation of N-palmitoylethanolamine level in human U2OS cells at 10 uM after 4 hrs by LC-MS/MS analysis. It is filed as functional, cell-based. The essentials:
as §1

For test [9], the target named is T2, Phospholipase A and acyltransferase 5 (Homo sapiens). Briefly: Inhibition of full-length C-terminal FLAG-tagged human PLAAT5 expressed in human U2OS cells assessed as reduction in absolute N-stearoylethanolamine level at 10 uM incubated for 4 hrs by LC-MS/MS analysis. It is filed as cell-based. The essentials: as §1
For test [10], the target named is T1, Phospholipase A and acyltransferase 2 (Homo sapiens). Nature of the test: Inhibition of full-length C-terminal FLAG-tagged human PLAAT2 expressed in human U2OS cells assessed as reduction in absolute N-palmitoylethanolamine level at 10 uM incubated for 4 hrs by LC-MS/MS analysis. It is filed as cell-based. The essentials: as §1
Test [11] has the same target. Nature of the test: Inhibition of full-length C-terminal FLAG-tagged human PLAAT2 expressed in human U2OS cells assessed as reduction in 2-AG level at 10 uM incubated for 4 hrs by LC-MS/MS analysis. It is filed as cell-based. The essentials: as §1
Test [12] has as its target N-acyl-phosphatidylethanolamine-hydrolyzing phospholipase D (Homo sapiens) (UniProt Q6IQ20). Briefly: Inhibition of full length human NAPE-PLD expressed in HEK293T cells assessed as enzyme remaining activity at 10 uM using PED6 as substrate preincubated for 30 mins followed by substrate addition and measured for 1 hr at 2 mins relative to control. It is filed as cell-based. The following applies: HEK-293T.

The target of test [13] is Diacylglycerol lipase-beta (Mus musculus) (UniProt Q91WC9). Nature of the test: Inhibition of mouse brain membrane DAGLbeta assessed as enzyme remaining activity at 10 uM preincubated for 30 mins followed by MB064 or FP-TAMRA addition and measured after 15 mins by SDS-PAGE based ABPP analysis relative to control. Format: cell membranes. The essentials:
as §2

Test [14] addresses T1, Phospholipase A and acyltransferase 2 (Homo sapiens). Briefly: Inhibition of full-length C-terminal FLAG-tagged human PLAAT2 expressed in human U2OS cells assessed as reduction in absolute N-linoleoylethanolamine level at 10 uM incubated for 4 hrs by LC-MS/MS analysis. It is filed as cell-based. The essentials:
as §1

The target is the same in test [15]. Briefly: Inhibition of full-length C-terminal FLAG-tagged human PLAAT2 expressed in human U2OS cells assessed as reduction in absolute N-docosahexaenoylethanolamine level at 10 uM incubated for 4 hrs by LC-MS/MS analysis. Format: cell-based. The essentials: as §1
The subject of test [16] is U2OS. Nature of the test: Downregulation of N-eicosapentaenoylethanolamine level in human U2OS cells at 10 uM after 4 hrs by LC-MS/MS analysis. Format: functional, cell-based. The essentials: as §1
Test [17] concerns the target T3, Phospholipase A and acyltransferase 2 (Homo sapiens, UniProt Q9NWW9).
T3 sequence (Q9NWW9 whole entry): T1 sequence (whole entry)
Briefly: Inhibition of full-length C-terminal FLAG-tagged human PLAAT2 expressed in HEK293T cell lysate preincubated for 30 mins followed by MB064 addition and measured after 20 mins by SDS-PAGE based ABPP analysis. Format: cell-free, HEK-293T. The essentials: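 Dose–response competitive ABPP on cytosol only, from HEK293T overexpressing FLAG-tagged PLAAT. Inhibitor 30 min rt, then MB064 20 min rt. PLAAT2 0.25 μg/μL with 250 nM probe; PLAAT3 0.5 μg/μL with 250 nM; PLAAT4 and PLAAT5 1 μg/μL with 500 nM. Fluorescence normalized to Coomassie. IC50 from curves, reported as pIC50 ± SEM, n = 3.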

Test [18] concerns U2OS. Nature of the test: Downregulation of N-stearoylethanolamine level in human U2OS cells at 10 uM after 4 hrs by LC-MS/MS analysis. It is filed as functional, cell-based. The essentials: as §1

Chain of Cannabinoid receptor 1 (Homo sapiens) (P21554 whole entry): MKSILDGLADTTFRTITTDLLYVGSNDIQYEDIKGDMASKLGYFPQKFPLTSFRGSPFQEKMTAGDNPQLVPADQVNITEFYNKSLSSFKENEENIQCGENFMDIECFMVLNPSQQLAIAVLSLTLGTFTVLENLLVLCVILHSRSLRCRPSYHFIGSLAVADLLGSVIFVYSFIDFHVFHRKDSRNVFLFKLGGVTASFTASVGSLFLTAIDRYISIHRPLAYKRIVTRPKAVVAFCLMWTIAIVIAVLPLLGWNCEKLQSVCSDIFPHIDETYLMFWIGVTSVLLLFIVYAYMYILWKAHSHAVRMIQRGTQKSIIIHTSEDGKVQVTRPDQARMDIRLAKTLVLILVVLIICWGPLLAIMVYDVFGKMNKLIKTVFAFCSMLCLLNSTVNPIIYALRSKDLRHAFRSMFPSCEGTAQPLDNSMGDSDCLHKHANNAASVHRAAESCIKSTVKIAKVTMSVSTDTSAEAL
Chain of N-acyl-phosphatidylethanolamine-hydrolyzing phospholipase D (Homo sapiens) (Q6IQ20 whole entry, looked up): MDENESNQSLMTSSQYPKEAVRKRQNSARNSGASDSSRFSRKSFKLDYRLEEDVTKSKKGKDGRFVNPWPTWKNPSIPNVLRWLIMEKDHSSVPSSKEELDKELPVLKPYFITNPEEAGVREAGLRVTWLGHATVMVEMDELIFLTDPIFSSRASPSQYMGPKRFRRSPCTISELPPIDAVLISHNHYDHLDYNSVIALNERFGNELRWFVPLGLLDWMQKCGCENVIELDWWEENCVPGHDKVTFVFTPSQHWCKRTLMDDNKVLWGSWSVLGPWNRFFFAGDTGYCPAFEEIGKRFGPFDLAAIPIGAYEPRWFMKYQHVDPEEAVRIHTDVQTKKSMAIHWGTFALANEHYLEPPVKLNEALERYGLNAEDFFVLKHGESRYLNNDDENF
Chain of Cytosolic phospholipase A2 epsilon (Homo sapiens) (Q3MJ16 whole entry): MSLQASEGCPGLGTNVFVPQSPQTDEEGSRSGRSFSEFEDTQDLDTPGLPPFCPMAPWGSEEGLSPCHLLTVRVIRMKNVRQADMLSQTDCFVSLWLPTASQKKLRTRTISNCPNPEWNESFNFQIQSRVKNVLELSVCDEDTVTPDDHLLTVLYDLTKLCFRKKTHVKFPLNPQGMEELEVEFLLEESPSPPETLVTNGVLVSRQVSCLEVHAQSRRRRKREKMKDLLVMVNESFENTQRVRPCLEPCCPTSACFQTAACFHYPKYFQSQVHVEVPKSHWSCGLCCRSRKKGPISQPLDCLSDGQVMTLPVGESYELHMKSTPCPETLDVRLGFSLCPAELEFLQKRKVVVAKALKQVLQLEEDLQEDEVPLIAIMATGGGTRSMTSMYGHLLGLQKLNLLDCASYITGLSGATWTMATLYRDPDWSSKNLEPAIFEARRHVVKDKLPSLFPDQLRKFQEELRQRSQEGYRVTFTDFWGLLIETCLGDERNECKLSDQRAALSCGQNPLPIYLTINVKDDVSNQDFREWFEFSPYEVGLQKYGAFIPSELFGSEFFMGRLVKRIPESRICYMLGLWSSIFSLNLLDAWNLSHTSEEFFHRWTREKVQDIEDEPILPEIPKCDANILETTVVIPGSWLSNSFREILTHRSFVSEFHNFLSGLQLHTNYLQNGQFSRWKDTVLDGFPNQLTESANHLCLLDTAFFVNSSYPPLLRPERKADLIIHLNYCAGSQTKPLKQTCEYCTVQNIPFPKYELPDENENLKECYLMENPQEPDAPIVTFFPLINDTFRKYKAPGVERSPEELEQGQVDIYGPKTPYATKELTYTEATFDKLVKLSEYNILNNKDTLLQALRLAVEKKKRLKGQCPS
Chain of Fatty-acid amide hydrolase 1 (Mus musculus) (O08914 whole entry): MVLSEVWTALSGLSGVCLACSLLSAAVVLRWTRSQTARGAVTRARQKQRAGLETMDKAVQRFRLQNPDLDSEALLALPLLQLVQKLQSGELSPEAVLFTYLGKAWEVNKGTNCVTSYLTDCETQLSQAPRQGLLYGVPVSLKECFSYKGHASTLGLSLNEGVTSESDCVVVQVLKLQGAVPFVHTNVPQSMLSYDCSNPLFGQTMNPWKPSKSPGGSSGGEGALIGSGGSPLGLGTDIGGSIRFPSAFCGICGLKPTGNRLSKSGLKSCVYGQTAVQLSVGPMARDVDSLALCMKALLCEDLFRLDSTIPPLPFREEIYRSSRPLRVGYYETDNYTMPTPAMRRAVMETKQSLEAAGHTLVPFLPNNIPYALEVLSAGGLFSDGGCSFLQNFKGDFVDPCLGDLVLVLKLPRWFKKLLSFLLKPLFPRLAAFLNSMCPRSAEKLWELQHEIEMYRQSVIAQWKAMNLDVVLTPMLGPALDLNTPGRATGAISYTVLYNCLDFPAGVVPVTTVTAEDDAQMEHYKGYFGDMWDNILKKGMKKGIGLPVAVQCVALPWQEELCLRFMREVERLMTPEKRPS
Chain of Diacylglycerol lipase-beta (Mus musculus) (Q91WC9 whole entry): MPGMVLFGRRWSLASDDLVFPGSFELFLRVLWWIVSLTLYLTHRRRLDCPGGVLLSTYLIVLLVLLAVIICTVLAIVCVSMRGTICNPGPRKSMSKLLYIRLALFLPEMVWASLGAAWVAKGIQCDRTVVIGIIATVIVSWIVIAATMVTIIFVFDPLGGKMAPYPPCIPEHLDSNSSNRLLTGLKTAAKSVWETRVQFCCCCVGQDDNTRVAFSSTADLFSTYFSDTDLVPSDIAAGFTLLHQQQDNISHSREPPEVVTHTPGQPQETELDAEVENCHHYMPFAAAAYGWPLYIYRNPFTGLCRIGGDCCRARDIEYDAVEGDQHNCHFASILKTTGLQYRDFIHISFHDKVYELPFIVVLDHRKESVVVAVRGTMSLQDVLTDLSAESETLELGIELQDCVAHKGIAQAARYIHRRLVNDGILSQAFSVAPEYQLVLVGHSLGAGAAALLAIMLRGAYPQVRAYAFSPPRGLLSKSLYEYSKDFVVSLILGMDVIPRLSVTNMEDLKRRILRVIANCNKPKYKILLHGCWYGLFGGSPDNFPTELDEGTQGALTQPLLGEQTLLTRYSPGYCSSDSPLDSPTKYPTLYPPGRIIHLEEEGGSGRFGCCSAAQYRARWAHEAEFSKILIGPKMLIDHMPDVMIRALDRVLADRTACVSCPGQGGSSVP

With `O=C(CCCc1ccccc1)C(=O)NCCc1ccc(Oc2ccccc2)cc1`, the inhibition result in test [1], in test [7], in test [9], in test [10], in [14] and in [15] was “Active” each time. Further, in test [2], the fold change (FC) amounted to 2. Moreover, the Activity in test [3] was 108%; in test [4] it was 49%; in test [5], 95%; in test [12] it was 92%; in [13] it was 83%. Besides, the inhibition result (with U2OS [6]; in the test with U2OS [8]; in test [11]; in the test with U2OS [16]; with U2OS [18]) was “inactive” throughout. The same compound showed an IC50 in test [17] of 50.1 nM.
